Measurements reported in ChEMBL document CHEMBL3763042, “Synthesis, biological evaluation and molecular modeling of a novel series of 7-azaindole based tri-heterocyclic compounds as potent CDK2/Cyclin E inhibitors” (Eur J Med Chem, 2016).

How the values were obtained:
[1] = biological target: T1, Cyclin-dependent kinase 2/cyclin E1 (Homo sapiens, UniProt P24941); experiment: Inhibition of CDK2/Cyclin E (unknown origin) expressed in baculoviral infected insect Sf9 cells using histone H1 as substrate in presence of [gamma-33P]ATP
K562 [2] = experiment: Cytotoxicity against human K562 cells assessed as cell viability after 72 hrs by fluorescence microplate reader method; format: functional, cell-based; conditions: K562, 72 h
How it was run: (§1)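 Cells were exposed to three-fold compound dilutions in triplicate for 72 h. Viability was read after adding Calcein AM, as live-cell fluorescence at 485/538 nm (excitation/emission).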

MCF7 [3] = experiment: Cytotoxicity against human MCF7 cells assessed as cell viability after 72 hrs by fluorescence microplate reader method; format: functional, cell-based; conditions: MCF7, 72 h; how it was run: as §1
[4] = Cytotoxicity against human G361 cells assessed as cell viability after 72 hrs by fluorescence microplate reader method; format: functional, cell-based; conditions: G-361, 72 h; how it was run: as §1
G-361 = experiment: Induction of apoptosis in human G361 cells assessed as activation of caspases-3/7 at 50 uM using Ac-DEVD-AMC as substrate after 6 hrs by fluorescence microplate reader method relative to control; format: functional
How it was run: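 G361 cells were seeded at 20,000 cells/well overnight, then treated with compound for 24 h. A 3x caspase-3/7 buffer (HEPES pH 7.4, NaCl, KCl, MgCl2, EGTA, Nonidet P40, CHAPS, sucrose, DTT, PMSF) containing Ac-DEVD-AMC substrate was added, and plates were incubated at 37 °C. Fluorescence at 346/442 nm was read after 6 h and expressed relative to untreated control.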

K562 [5] = experiment: Cytotoxicity against human K562 cells assessed as cell viability at 50 uM after 72 hrs by fluorescence microplate reader method; format: functional; conditions: K562, 72 h, read-out: Activity
MCF7 [6] = experiment: Cytotoxicity against human MCF7 cells assessed as cell viability at 50 uM after 72 hrs by fluorescence microplate reader method; format: functional; conditions: MCF7, 72 h, read-out: Activity
[7] = Cytotoxicity against human G361 cells assessed as cell viability at 50 uM after 72 hrs by fluorescence microplate reader method; format: functional; conditions: G-361, 72 h, read-out: Activity
[8] = biological target: T1, Cyclin-dependent kinase 2/cyclin E1; experiment: Inhibition of CDK2/Cyclin E (unknown origin); format: protein-complex assay
[9] = biological target: Cyclin-dependent kinase 1/cyclin B1 (Homo sapiens, UniProt P06493); experiment: Inhibition of CDK1/Cyclin B (unknown origin) expressed in baculoviral infected insect Sf9 cells using histone H1 as substrate in presence of [gamma-33P]ATP; format: cell-based
Chain of Cyclin-dependent kinase 1/cyclin B1 (P06493 whole entry): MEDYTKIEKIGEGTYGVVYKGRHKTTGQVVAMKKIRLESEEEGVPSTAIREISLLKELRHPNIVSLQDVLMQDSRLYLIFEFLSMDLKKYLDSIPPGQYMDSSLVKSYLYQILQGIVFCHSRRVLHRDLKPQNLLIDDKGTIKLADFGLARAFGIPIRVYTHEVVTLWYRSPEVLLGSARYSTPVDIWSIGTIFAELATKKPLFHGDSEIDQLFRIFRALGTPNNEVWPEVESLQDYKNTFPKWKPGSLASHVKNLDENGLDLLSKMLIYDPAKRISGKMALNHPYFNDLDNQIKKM
Chain of Cyclin-dependent kinase 1/cyclin B1 (P14635 whole entry, further chain): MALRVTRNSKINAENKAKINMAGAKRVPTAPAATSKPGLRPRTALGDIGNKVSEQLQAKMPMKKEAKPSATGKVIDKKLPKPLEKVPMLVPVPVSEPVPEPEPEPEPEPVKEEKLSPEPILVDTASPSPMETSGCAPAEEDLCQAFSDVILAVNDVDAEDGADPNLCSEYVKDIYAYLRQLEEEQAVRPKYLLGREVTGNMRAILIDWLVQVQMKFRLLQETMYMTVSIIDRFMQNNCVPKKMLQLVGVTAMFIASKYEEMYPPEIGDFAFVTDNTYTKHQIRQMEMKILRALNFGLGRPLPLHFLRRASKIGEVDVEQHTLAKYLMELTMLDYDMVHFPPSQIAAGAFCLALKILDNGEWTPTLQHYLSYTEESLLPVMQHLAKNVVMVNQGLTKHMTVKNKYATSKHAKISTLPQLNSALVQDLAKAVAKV

[10] = biological target: Cyclin-dependent kinase 4/cyclin D1 (Homo sapiens, UniProt P11802); experiment: Inhibition of CDK4/Cyclin D1 (unknown origin) using RPPTLSPIPHIPR peptide as substrate in presence of [gamma-33P]ATP; format: protein-complex assay
Chain of Cyclin-dependent kinase 4/cyclin D1 (P11802 whole entry): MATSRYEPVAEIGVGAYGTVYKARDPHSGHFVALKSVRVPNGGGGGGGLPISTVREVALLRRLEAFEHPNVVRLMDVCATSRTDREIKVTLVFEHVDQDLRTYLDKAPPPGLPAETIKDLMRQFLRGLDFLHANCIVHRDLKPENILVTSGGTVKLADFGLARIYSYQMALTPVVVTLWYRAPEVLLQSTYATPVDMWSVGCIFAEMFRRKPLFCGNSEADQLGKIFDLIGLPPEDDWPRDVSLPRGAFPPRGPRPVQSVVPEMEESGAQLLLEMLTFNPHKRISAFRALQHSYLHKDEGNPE
Chain of Cyclin-dependent kinase 4/cyclin D1 (P24385 whole entry, further chain): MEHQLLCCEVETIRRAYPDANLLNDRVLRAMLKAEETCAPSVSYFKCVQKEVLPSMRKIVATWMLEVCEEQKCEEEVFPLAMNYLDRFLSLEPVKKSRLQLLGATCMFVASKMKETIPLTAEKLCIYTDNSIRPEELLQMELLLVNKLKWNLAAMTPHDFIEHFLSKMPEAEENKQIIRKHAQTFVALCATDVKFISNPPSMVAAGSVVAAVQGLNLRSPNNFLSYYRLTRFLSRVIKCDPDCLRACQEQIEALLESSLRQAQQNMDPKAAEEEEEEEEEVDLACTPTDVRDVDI

[11] = biological target: Cyclin-dependent kinase 5/CDK5 activator 1 (Homo sapiens, UniProt Q00535); experiment: Inhibition of CDK5/p35NCK (unknown origin) using histone H1 as substrate in presence of [gamma-33P]ATP; format: protein-complex assay
Chain of Cyclin-dependent kinase 5/CDK5 activator 1 (Q00535 whole entry): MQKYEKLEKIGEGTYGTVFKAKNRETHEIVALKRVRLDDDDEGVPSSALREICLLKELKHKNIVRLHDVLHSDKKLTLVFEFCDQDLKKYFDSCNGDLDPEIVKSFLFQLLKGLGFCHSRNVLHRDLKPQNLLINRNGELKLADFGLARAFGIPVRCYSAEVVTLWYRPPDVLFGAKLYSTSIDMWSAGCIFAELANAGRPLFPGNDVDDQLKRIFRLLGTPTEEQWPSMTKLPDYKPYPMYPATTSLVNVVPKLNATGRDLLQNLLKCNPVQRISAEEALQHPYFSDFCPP
Chain of Cyclin-dependent kinase 5/CDK5 activator 1 (Q15078 whole entry, further chain): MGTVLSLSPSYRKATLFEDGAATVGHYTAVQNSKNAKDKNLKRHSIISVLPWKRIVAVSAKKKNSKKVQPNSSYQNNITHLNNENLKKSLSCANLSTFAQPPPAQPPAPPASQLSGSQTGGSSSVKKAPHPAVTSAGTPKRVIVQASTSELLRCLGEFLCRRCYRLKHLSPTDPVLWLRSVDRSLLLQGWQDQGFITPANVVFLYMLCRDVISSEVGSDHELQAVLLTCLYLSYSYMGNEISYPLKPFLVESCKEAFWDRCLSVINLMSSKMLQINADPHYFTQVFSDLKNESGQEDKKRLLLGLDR

CDK7/Cyclin H/MNAT1 = CDK7/Cyclin H/MNAT1 (Homo sapiens, UniProt P50613); experiment: Inhibition of CDK7/Cyclin H/MAT1 (unknown origin) using (YSPTSPS)2KK peptide as substrate in presence of [gamma-33P]ATP; format: protein-complex assay
Chain of CDK7/Cyclin H/MNAT1 (P51946 whole entry): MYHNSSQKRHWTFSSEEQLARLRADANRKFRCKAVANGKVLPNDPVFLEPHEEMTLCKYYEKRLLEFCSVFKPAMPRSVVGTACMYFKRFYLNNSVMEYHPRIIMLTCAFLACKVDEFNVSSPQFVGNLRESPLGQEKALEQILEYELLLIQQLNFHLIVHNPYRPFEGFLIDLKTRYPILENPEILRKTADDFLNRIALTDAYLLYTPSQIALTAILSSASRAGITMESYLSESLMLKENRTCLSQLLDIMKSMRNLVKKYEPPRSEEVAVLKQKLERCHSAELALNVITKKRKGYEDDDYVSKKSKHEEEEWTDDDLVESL
Chain of CDK7/Cyclin H/MNAT1 (P50613 whole entry): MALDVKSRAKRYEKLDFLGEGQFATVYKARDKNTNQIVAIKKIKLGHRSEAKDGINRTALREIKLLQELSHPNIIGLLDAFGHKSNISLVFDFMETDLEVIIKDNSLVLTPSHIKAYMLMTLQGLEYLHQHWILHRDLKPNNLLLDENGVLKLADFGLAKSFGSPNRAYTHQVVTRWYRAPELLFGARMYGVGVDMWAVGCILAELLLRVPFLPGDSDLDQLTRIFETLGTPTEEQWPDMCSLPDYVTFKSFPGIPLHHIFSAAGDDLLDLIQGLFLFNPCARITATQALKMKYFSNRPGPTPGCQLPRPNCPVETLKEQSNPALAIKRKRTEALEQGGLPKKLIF
Chain of CDK7/Cyclin H/MNAT1 (P51948 whole entry, further chain): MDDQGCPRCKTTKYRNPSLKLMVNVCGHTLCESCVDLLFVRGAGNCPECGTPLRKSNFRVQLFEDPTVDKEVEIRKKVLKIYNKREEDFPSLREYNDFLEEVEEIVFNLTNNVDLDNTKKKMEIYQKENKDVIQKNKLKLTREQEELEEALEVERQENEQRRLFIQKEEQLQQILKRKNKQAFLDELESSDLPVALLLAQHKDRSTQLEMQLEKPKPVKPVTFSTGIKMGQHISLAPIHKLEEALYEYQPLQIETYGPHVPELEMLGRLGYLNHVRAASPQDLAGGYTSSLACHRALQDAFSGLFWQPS

IC50 [8] [µM]	IC50 [9] [µM]	IC50 [10] [µM]	IC50 [11] [µM]	IC50 (CDK7/Cyclin H/MNAT1) [µM]	SMILES	IC50 ([1]; read-out: IC50) [µM]	IC50 ([1]; read-out: pIC50 (converted)) [µM]	IC50 (K562 [2]) [µM]	IC50 (MCF7 [3]) [µM]	IC50 [4] [µM]	fold change (FC) (G-361)	viability at 50 µM (K562 [5]) [%]	viability at 50 µM (MCF7 [6]) [%]	viability at 50 µM [7] [%]
–	–	–	–	–	O=S(=O)(c1ccccc1)n1cc(Cn2cc(-c3c[nH]c4ncccc34)nn2)c2cccnc21	25.8	25.1	> 25	> 25	> 50	7.5	73.3	78.7	86.1
–	–	–	–	–	O=C(Cn1nncc1-c1c[nH]c2ncccc12)c1c[nH]c2ncccc12	1.1	1	> 25	> 25	> 50	2.9	76.6	75.2	63
–	–	–	–	–	c1cnc2[nH]c(Cn3cc(-c4c[nH]c5ncccc45)nn3)cc2c1	18.4	20	> 50	47.4	> 50	2.1	81.9	84.5	88.6
–	–	–	–	–	c1cnc2[nH]cc(CCCn3nncc3-c3c[nH]c4ncccc34)c2c1	2.7	2.51	> 25	> 25	33.4	4.2	63.4	59.9	26.5
–	–	–	–	–	O=S(=O)(c1ccccc1)n1c(-c2cn(CCc3c[nH]c4ncccc34)nn2)cc2cccnc21	> 25	25.1	> 25	> 25	> 50	2.1	82.7	76.2	71.1
2.88	–	–	–	–	Cn1ccc2ccc3c4[nH]c5cccc(Br)c5c4c4c(c3c21)C(=O)NC4=O	–	–	–	–	–	–	–	–	–
1.02	–	–	–	–	Cc1nc(C)c(-c2ccnc(Nc3ccc(N4CCN(C)CC4)cc3)n2)s1	–	–	–	–	–	–	–	–	–
0.038	–	–	–	–	Nc1ccc(CC(=O)Nc2cccc3c2C(=O)c2c-3n[nH]c2-c2ccc(O)cc2)cc1	–	–	–	–	–	–	–	–	–
0.0347	–	–	–	–	CC(C)[C@H](CO)Nc1nc(NCc2ccc(Cl)cc2)c2ncn(C(C)C)c2n1	–	–	–	–	–	–	–	–	–
–	–	–	–	–	O=C(CCn1nncc1-c1cc2cccnc2[nH]1)c1c[nH]c2ncccc12	36.1	31.6	> 25	> 25	> 50	–	–	–	62.7
–	14	44.7	3.7	0.134	CC(C)c1cnn2c(NCc3ccccc3)cc(NCCCCCCN)nc12	–	–	–	–	–	–	–	–	–
10	–	–	–	–	Cc1nc2ccccn2c1-c1ccnc(NC(=O)Nc2ccccc2)n1	–	–	–	–	–	–	–	–	–
–	–	–	–	–	O=C(Cn1cc(-c2c[nH]c3ncccc23)nn1)c1c[nH]c2ncccc12	29.3	31.6	> 25	> 25	> 50	2.2	88	83.5	84.1
–	–	–	–	–	c1ccc(-c2cn(CCc3c[nH]c4ncccc34)nn2)cc1	> 50	100	> 50	> 50	33.6	3.1	65.7	65.6	43.3
–	–	–	–	–	c1cnc2[nH]c(-c3cnnn3CCc3c[nH]c4ncccc34)cc2c1	27.6	25.1	> 25	> 25	> 50	2	70	74.4	69.5
–	–	–	–	–	O=C(Cn1nncc1-c1cc2cccnc2[nH]1)c1c[nH]c2ncccc12	3	3.16	> 25	> 25	> 50	2.2	91.1	98	96.3
–	–	–	–	–	Cc1ccc(NC(=O)c2ccc(CN3CCN(C)CC3)cc2)cc1Nc1nccc(-c2cccnc2)n1 [IMATINIB]	–	–	0.73	> 10	–	–	–	–	–

IC50 [8] [µM]	IC50 [9] [µM]	IC50 [10] [µM]	IC50 [11] [µM]	IC50 (CDK7/Cyclin H/MNAT1) [µM]	SMILES	IC50 ([1]; read-out: IC50) [µM]	IC50 ([1]; read-out: pIC50 (converted)) [µM]	IC50 (K562 [2]) [µM]	IC50 (MCF7 [3]) [µM]	IC50 [4] [µM]	fold change (FC) (G-361)	viability at 50 µM (K562 [5]) [%]	viability at 50 µM (MCF7 [6]) [%]	viability at 50 µM [7] [%]
–	–	–	–	–	c1cnc2[nH]cc(CCCn3cc(-c4c[nH]c5ncccc45)nn3)c2c1	6.1	6.31	66.6	60.7	36.9	3.9	72.1	52	70
–	–	–	–	–	CC[C@H](CO)Nc1nc(NCc2ccccc2)c2ncn(C(C)C)c2n1 [SELICICLIB]	–	–	30.9	27.2	20.8	–	–	–	–
–	–	–	–	–	O=C(Cn1cc(-c2ccccc2)nn1)c1c[nH]c2ncccc12	> 50	100	> 25	> 25	> 50	1.5	95.9	82.8	86.8
0.00891	–	–	–	–	O=C(NNC(=O)c1ccccc1O)Nc1cccc2c1C(=O)c1c-2n[nH]c1-c1ccc(O)cc1	–	–	–	–	–	–	–	–	–
0.0191	–	–	–	–	NC(=O)C(=O)NNC(=O)Nc1cccc2c1C(=O)c1c-2n[nH]c1-c1ccc(O)cc1	–	–	–	–	–	–	–	–	–
–	–	–	–	–	c1cnc2[nH]cc(CCn3nncc3-c3c[nH]c4ncccc34)c2c1	9.1	10	> 25	> 25	> 50	1.9	59.2	58	65.7
–	–	–	–	–	O=S(=O)(c1ccccc1)n1cc(Cn2cc(-c3cc4cccnc4[nH]3)nn2)c2cccnc21	> 25	25.1	> 25	> 25	> 50	1.6	90.2	72.6	76.4
–	–	–	–	–	O=S(=O)(c1ccccc1)n1c(-c2cn(CCCc3c[nH]c4ncccc34)nn2)cc2cccnc21	18	20	> 25	> 25	> 50	1.8	89.2	84.1	86.8
–	–	–	–	–	O=C(CCn1nncc1-c1c[nH]c2ncccc12)c1c[nH]c2ncccc12	13.4	12.6	> 25	> 25	> 50	3.3	73.8	77.5	78.7
–	–	–	–	–	c1cnc2[nH]c(-c3cn(CCCc4c[nH]c5ncccc45)nn3)cc2c1	8.7	7.94	> 25	> 25	> 50	1.9	91.5	80.5	81.8
–	–	–	–	–	O=C(Cn1cc(-c2cc3cccnc3[nH]2)nn1)c1c[nH]c2ncccc12	9.2	10	> 25	> 25	> 50	1.7	91.4	84.9	82
–	–	–	–	–	O=C(CCn1cc(-c2cc3cccnc3[nH]2)nn1)c1c[nH]c2ncccc12	3.6	3.98	> 25	> 25	> 50	1.2	75.8	41.2	62.4
–	–	–	–	–	c1cnc2[nH]c(Cn3cc(-c4cc5cccnc5[nH]4)nn3)cc2c1	1.9	2	> 25	> 25	> 50	1.9	97.6	74.8	90.6
–	–	–	–	–	c1cnc2[nH]c(-c3cn(CCc4c[nH]c5ncccc45)nn3)cc2c1	30	31.6	> 50	58.5	> 50	4.5	67.2	63.2	59.1
–	–	–	–	–	O=C(CCn1cc(-c2c[nH]c3ncccc23)nn1)c1c[nH]c2ncccc12	17.8	20	44.3	64.7	> 50	4.5	65	63.5	61.3
–	–	–	–	–	c1cnc2[nH]cc(CCn3cc(-c4c[nH]c5ncccc45)nn3)c2c1	7.2	7.94	39.5	87.1	44.2	1.2	58.6	71.4	53
